# Screening results from PubChem.
# Compounds with a hit are over-represented: about 1.9% of the library has one in this group of screens.
# Runt-SMMHC FRET – inhibitors of human RUNX1 Runt domain binding to CBFb-SMMHC; Q01196+Q13951; Cerulean-Runt/Venus-CBFb-SMMHC FRET ratio 530/480, 1 h; inhibition, % at 20 µM; 0.74% of 220,000 active;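 active means mean inhibition across duplicate retests at 20 µM reaching about 50%, limit read from the data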;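 further: 0% = DMSO wells and 100% = wells with excess untagged CBFb-SMMHC; inhibitors lower the FRET ratio by blocking Runt binding to CBFb-SMMHC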
# Target sequence (Q01196 whole entry, looked up, the tested form may be a part): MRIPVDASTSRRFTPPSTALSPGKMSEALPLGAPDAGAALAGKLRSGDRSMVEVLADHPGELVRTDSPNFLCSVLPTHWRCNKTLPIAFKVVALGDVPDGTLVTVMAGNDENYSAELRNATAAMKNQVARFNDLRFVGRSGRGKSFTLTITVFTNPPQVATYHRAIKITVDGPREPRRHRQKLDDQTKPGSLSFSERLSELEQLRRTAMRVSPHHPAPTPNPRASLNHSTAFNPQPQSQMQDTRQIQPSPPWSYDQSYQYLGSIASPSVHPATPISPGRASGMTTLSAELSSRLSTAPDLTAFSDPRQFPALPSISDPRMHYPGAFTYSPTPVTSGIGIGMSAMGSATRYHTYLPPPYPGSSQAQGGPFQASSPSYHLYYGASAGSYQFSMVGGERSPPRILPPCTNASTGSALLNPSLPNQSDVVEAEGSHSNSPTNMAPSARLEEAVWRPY
# Target sequence (Q13951 whole entry, looked up, the tested form may be a part): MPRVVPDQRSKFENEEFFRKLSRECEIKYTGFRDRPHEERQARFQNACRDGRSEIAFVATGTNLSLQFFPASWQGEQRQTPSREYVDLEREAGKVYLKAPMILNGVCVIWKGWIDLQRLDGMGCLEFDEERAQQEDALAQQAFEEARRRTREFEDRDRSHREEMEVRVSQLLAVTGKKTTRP
# RanGTP-Impb inh – disruptors of Ran-importin-beta complex formation – biochemical, FRET, CFP-Ran, YFP-importin-beta, homogeneous, primary screen | inhibition, % (no concentration beside the values) | cell-free CFP-Ran/YFP-importin-beta FRET ratio | 1.1% of 300,000 active;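 active means more than half of the replicate wells show a fall in the fluorescence ratio signal beyond about 16%, limit read from the data, passing the limit was not always enough; inconclusive means exactly half of the replicate wells pass the set limit; inactive means fewer than half of replicates pass the limit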;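 further: 0% = DMSO wells and 100% = Ran loaded with GDP instead of GTP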
# CaV13 ICDI inh – Disruptors of the CACNA1D IQ motif to Ca2+-dependent inactivation inhibitor domain association, primary screening, Förster resonance energy transfer in intact living … | HEK cells, CFP/YFP FRET ICDI-IQ, plate reader, 10 min; percent FRET-ratio fall versus neutral wells | inhibition, % at 12.3 µM | AID 743397 | 0.098% of 340,000 active;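 active means mean replicate inhibition of at least 30% and at least 1% of replicates passing that level; inconclusive means only one of the two criteria is met; inactive means neither criterion is met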;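 further: 0% = median of the neutral control wells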
# Runt-CBFb FRET – Runt domain-CBFb interaction inhibition; Cerulean-Runt/Venus-CBFb FRET ratio 530/480, 1 h; Q01196+Q13951; 0.46% of 220,000 active; AID 1496; inhibition, % at 20 µM;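 active means inhibition over about 50% at 20 µM in the single-dose screen, limit read from the data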;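 further: 0% = DMSO wells and 100% = excess unlabeled CBFb competitor control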
#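 Assay system: Cerulean-Runt domain fusion protein, energy donor; Signal: fluorescence energy transfer, 422 nm excitation, 530/480 nm emission; Timing: 1 h compound exposure, room temperature; Control set: unlabeled CBFb; Medium: Tris buffer pH 7.5 with salts and BSA; Compound: single test concentration of 20 µM, 1% DMSO final; Probe or stimulus: Venus-CBFb 100 nM.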
# HDAC3 inhib – inhibitors of human histone deacetylase 3; recombinant HDAC3, fluorogenic peptide/trypsin coupled, fluorescence; inhibition, % at 8.3 µM; 0.15% of 320,000 active; in the data active means inhibition above about 26%, passing the limit was not always enough; inconclusive means no clear call, values can overlap the other calls
# LANA-H2A inh – blocks KSHV LANA binding to histone H2A/H2B; 0.6% of 320,000 active; Q9QR71; cell-free LANA-H2A/H2B peptide, fluorescence polarization; inhibition, % (test concentration not listed); in the data active means inhibition mostly above about 10%, no sharp cut-off; inactive means mostly below about 6.7%
# Numbers without * were called inactive; ? = inconclusive; nt = not tested or not shown.
SMILES,Runt-SMMHC FRET,RanGTP-Impb inh,CaV13 ICDI inh,Runt-CBFb FRET,HDAC3 inhib,LANA-H2A inh
Cc1ccccc1-c1nnc(SCC(=O)Nc2ccc3c(c2)OCCO3)n1N,1.0,-0.3,-6.1,-0.3,5.4,-2.5
O=C(NC1CC2CCCC(C1)N2Cc1ccccc1)c1cccc(F)c1 (stereo not given),nt,0.1,-19.5,nt,-7.3,-1.0
CCNC(=O)c1c(O)c2ccccc2[nH]c1=O,-2.1,96.0*,4.5,0.7,-24.9,2.6
CCCCCC(=O)Nc1cccc2ccccc12,-1.7,0.9,5.3,nt,?,2.2
O=C(O)c1ccc(NC2(C(=O)O)CCCC2)cc1,nt,nt,-6.5,nt,nt,nt
C=CCN1C(=O)/C(=C\c2cccc(OC(=O)c3ccco3)c2)SC1=S,nt,-4.0,-2.6,nt,2.6,-4.2
N#CC1=C(N)Oc2cc(N)ccc2C1C1CC=CCC1 (stereo not given),41.0,140.7*,-2.4,42.5,0.8,0.5
Cc1ccc(N(CC(=O)N/N=C/c2cc(C)n(-c3ccccc3)c2C)S(C)(=O)=O)c(C)c1,-0.2,-0.1,nt,0.3,-3.3,3.7
CC1(OC(=O)CCc2ccccc2)C(=O)C=C2C=C(c3ccc(C#N)cc3)N(Cc3ccccc3)C=C2C1=O (stereo not given),6.8,2.7,-11.0,9.8,0.9,0.8
COc1cccc(CNC(=O)c2ccc(NC(=O)CC3SC(N4CCCC4)=NC3=O)cc2)c1 (stereo not given),nt,nt,-5.5,nt,4.5,39.2*
O=C(OCC(=O)c1cccs1)c1ccc(NC(=O)c2ccco2)cc1,-2.1,-2.5,-5.8,-1.1,6.6,-1.3
Cc1nc2ccn(Cc3ccccc3)c(=O)c2cc1C(=O)N1CCN(c2ccccc2)CC1,nt,91.9*,-5.5,nt,-1.4,6.1
CCOc1ccccc1-c1n[nH]c(=S)o1,-2.2,2.9,-4.0,5.2,-10.0,5.0
COc1cccc(-c2noc(C3CCCN(C(=O)Cc4ccccc4)C3)n2)c1 (stereo not given),1.1,-0.4,-6.0,-1.1,-4.1,10.6*
Cc1ccc(S(=O)(=O)N(CC(=O)N2CCOCC2)CC(=O)N2CCOCC2)cc1,3.6,32.3*,-5.2,-0.3,0.2,-0.3
CC(=O)Nc1ccc(NC(=O)Nc2ccc(C)cc2C)cc1,1.6,6.2,-6.2,-1.8,5.8,14.9*
Cc1ncc(CN2CCC(CO)(CCc3ccccc3)CC2)s1,-4.6,7.1,1.4,0.2,7.3,16.3*
Cc1ccc(C(=O)NCc2ccco2)cc1S(=O)(=O)N1CCCC1,nt,-1.3,nt,nt,2.0,-0.4
COc1cc(C(=O)N/N=C/c2coc3ccc(Cl)cc3c2=O)ccc1O,nt,?,-3.4,nt,96.2*,-4.5
CC(=O)Nc1ccc(NC(=O)C(C)OC(=O)/C(C#N)=C/c2ccc(N(C)C)cc2)cc1 (stereo not given),nt,-44.9,-7.9,nt,nt,nt
Cc1ccc2nc3c(cc2c1)c(C)nn3-c1ccccc1,nt,61.1*,-13.8,nt,-17.9,0.8
COc1ccc(NC(=O)C2(S(=O)(=O)c3ccc(C)cc3)CC2)cc1OC,nt,-2.3,-3.5,nt,-2.0,26.3*
CCC(CO)Oc1cc(NC(=O)c2ccc(F)cc2)c2ncn(C(C)C)c2c1 (stereo not given),nt,nt,-7.3,nt,2.0,-0.1
C=CCn1c(-c2cccs2)nc2ccccc21,1.7,nt,nt,1.1,-42.0,-6.6
C[C@H]1CCC/C=C/[C@@H]2C[C@H](O)C[C@H]2[C@H](O)[C@H](S(=O)c2ccc(O)cc2)CC(=O)O1 (stereo not given in full),nt,nt,-17.7,nt,nt,nt
SMILES,Runt-SMMHC FRET,RanGTP-Impb inh,CaV13 ICDI inh,Runt-CBFb FRET,HDAC3 inhib,LANA-H2A inh
C[C@H](NC(=O)c1nc[nH]c1C(=O)N[C@@H](Cc1ccccc1)C(=O)OC(C)(C)C)C(=O)OCc1ccccc1,nt,-1.5,34.6*,nt,?,-3.6
CCN1C(=O)[C@H]2[C@@H](c3ccc(-c4ccc(F)cc4)c(OC)c3)N[C@@](C)(C(=O)OC)[C@H]2C1=O,nt,-1.5,-8.8,nt,-5.9,0.6
Cc1ccnc(NC(=O)c2ccc(Cl)c(NC(=O)CCc3ccccc3)c2)c1,-2.4,23.6*,-4.7,0.1,6.0,-1.3
O=C(Nc1ccc(C(=O)OC[C@@H]2CCCN3CCCC[C@H]23)cc1)c1cccc(Br)c1,-0.6,2.5,-5.0,-1.9,-6.7,0.3
CN(C)Cc1nc2c(c(=O)[nH]1)C1(CCCCC1)Cc1ccccc1-2,-1.2,?,-9.9,-0.7,4.1,0.5
Cc1cccc(-c2nnc(SCC(=O)NC3CC3)n2C)c1,nt,-0.9,-2.0,nt,-5.4,12.3*
Cc1c(NC(=O)COc2ccc3ccccc3c2)c(=O)n(-c2ccccc2)n1C,nt,0.1,-20.7,nt,3.2,-4.7
CCc1cc2c(=O)nc3n(c2s1)Cc1ccccc1/C3=C(/O)c1ccccc1Cl,57.2*,-60.7,-11.2,-46.4,8.1,-6.0
COc1ccc(C(=O)NC(CCSC)C(=O)N2CCCCCC2)cc1 (stereo not given),nt,0.8,-7.0,nt,0.1,30.8*
Cc1cc(C)c(S(=O)(=O)n2c([N+](=O)[O-])cnc2C)cc1C,-2.8,3.6,-13.9,0.5,-1.2,-2.5
C=CCn1c(Sc2nnc(C)s2)nc2c1c(=O)[nH]c(=O)n2C,3.2,5.0,-4.4,-2.3,-3.2,-0.6
COCOc1ccc(/C=C2/Oc3cc(OCOC)cc(OCOC)c3C2=O)c(OCOC)c1,nt,104.1*,nt,nt,1.5,-2.4
COc1ccc2ccccc2c1/C=N\NC(=O)c1ccc(C)s1,nt,nt,-7.0,nt,6.0,5.2
O=C(c1ccccc1F)N1CCN=C1c1ccccc1,2.1,-0.1,-2.9,-1.4,1.8,-4.2
COc1ccc(C2c3ccc(O)cc3Oc3ncn(Cc4ccco4)c(=N)c32)cc1 (stereo not given),28.0,3.1,-5.6,96.6*,-4.0,2.1
OC(CNCC1CCCO1)Cn1c2ccc(Cl)cc2c2cc(Cl)ccc21 (stereo not given),-0.7,-5.3,-7.4,0.0,14.7,1.0
COc1ccc(N=Cc2cc3c(cc2O)OC(N)=C(C#N)C3c2ccccc2)cc1 (stereo not given),87.6*,9.5,-6.0,48.9,3.2,-2.8
Cc1c(NC(=O)C(C)OC(=O)CNC(=O)c2ccccc2)c(=O)n(-c2ccccc2)n1C (stereo not given),2.4,-1.0,-4.7,2.1,-1.1,3.1
CC(=O)Nc1ccc(OCC(=O)c2ccc(C)cc2C)cc1,-5.5,3.1,-5.2,0.4,0.8,1.2
O=C(NCc1n[nH]c(=S)n1-c1cccc(Cl)c1)c1ccc(S(=O)(=O)N2CCCCC2)cc1,nt,1.6,-2.4,nt,4.9,9.6
Cc1ccccc1-n1c(=O)cc(N2CCc3ccccc3C2)[nH]c1=O,75.6*,52.9*,-6.6,37.1,-0.2,3.9
CCOC(=O)C1C(=O)C=C(c2ccc(NS(C)(=O)=O)cc2)CC1c1ccco1 (stereo not given),-19.8,6.3,-11.3,78.8*,-2.2,2.6
COc1ccccc1N1CCN(S(=O)(=O)c2c(C)[nH]c(C)c2C(=O)N2CCCCC2)CC1,nt,23.0*,-6.7,nt,7.2,-4.4
CCOc1cccc(-c2nnc(SCC(=O)Nc3cc(OC)cc(OC)c3)n2N)c1,1.8,0.2,-5.4,0.5,-7.4,-0.8
OCC1(CCCc2ccccc2)CCN(Cc2cnc(N3CCOCC3)s2)CC1,2.8,0.5,-6.8,-0.1,-3.5,-2.0
Cc1ccc(S(=O)(=O)C(C#N)c2nc3ccccc3nc2N2CCCC2)cc1 (stereo not given),-104.5,-0.8,-8.6,-22.4,-14.9,8.4
